Square brackets hold non-standard residues; d marks the D form. Peptide text beside a SMILES is read from it. * marks the point of attachment. pGlu = O=C1CC[C@@H](C(=O)O)N1; X1 = O=C(NN*)C(F)(F)F; X5 = N/C(S)=N\N*; X2 = CC(=O)NN*; X3 = CN(N)*; X4 = O=CNN*

Consider 6 compounds from ChEMBL document CHEMBL1121789, “Some analogues of luteinizing hormone-releasing hormone with substituents in position 10” (1981).

Experiment [1] is filed under the species Rattus norvegicus. Briefly: In vitro LH-release potency of compound was measured in rat hemipituitaries by taking LH-RH as standard. The class given is functional. Put shortly:
(§1)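 Rat hemipituitaries incubated in vitro with each analogue, usually at two dose levels in a 2 × 2 (four-point) design against an LH-RH standard. Media sampled 6 h later and assayed for LH and FSH by radioimmunoassay. Potency expressed relative to the standard, with 95% confidence limits.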

Experiment [2] is filed under the species Rattus norvegicus. Briefly: In vitro FSH-release potency of compound was measured in rat hemipituitaries by taking LH-RH as standard. The class given is functional. Put shortly: as §1

With `CC(C)C[C@H](NC(=O)CNC(=O)[C@H](Cc1ccc(O)cc1)NC(=O)[C@H](CO)NC(=O)[C@H](Cc1c[nH]c2ccccc12)NC(=O)[C@H](Cc1c[nH]cn1)NC(=O)[C@@H]1CCC(=O)N1)C(=O)N[C@@H](CCCN=C(N)N)C(=O)N1CCC[C@H]1C(=O)N(C)N` ([pGlu]HWSYGLRP-X3), the Potency in the experiment filed under Rattus norvegicus [1] is given as 17; in the experiment filed under Rattus norvegicus [2], 11.
On the same counts, the results for `CC(C)C[C@H](NC(=O)CNC(=O)[C@H](Cc1ccc(O)cc1)NC(=O)[C@H](CO)NC(=O)[C@H](Cc1c[nH]c2ccccc12)NC(=O)[C@H](Cc1c[nH]cn1)NC(=O)[C@@H]1CCC(=O)N1)C(=O)N[C@@H](CCCN=C(N)N)C(=O)N1CCC[C@H]1C(=O)NNC=O` ([pGlu]HWSYGLRP-X4) are 15.3 and 10.
On the same counts, the results for `CC(=O)NNC(=O)[C@@H]1CCCN1C(=O)[C@H](CCCN=C(N)N)NC(=O)[C@H](CC(C)C)NC(=O)CNC(=O)[C@H](Cc1ccc(O)cc1)NC(=O)[C@H](CO)NC(=O)[C@H](Cc1c[nH]c2ccccc12)NC(=O)[C@H](Cc1c[nH]cn1)NC(=O)[C@@H]1CCC(=O)N1` ([pGlu]HWSYGLRP-X2) are 1.2 and 0.6.
Take `CC(C)C[C@H](NC(=O)CNC(=O)[C@H](Cc1ccc(O)cc1)NC(=O)[C@H](CO)NC(=O)[C@H](Cc1c[nH]c2ccccc12)NC(=O)[C@H](Cc1c[nH]cn1)NC(=O)[C@@H]1CCC(=O)N1)C(=O)N[C@@H](CCCN=C(N)N)C(=O)N1CCC[C@H]1C(=O)NNC(=O)C(F)(F)F` ([pGlu]HWSYGLRP-X1): the Potency is 1 in the experiment listed under Rattus norvegicus [1] and 0.9 in the experiment filed under Rattus norvegicus [2].
In the case of `CC(C)C[C@H](NC(=O)CNC(=O)[C@H](Cc1ccc(O)cc1)NC(=O)[C@H](CO)NC(=O)[C@H](Cc1c[nH]c2ccccc12)NC(=O)[C@H](Cc1cnc[nH]1)NC(=O)[C@@H]1CCC(=O)N1)C(=O)N[C@@H](CCCNC(=N)N)C(=O)N1CCC[C@H]1C(=O)NCC(N)=O` [GONADORELIN], the Potency in the experiment filed under Rattus norvegicus [1] and in the experiment listed under Rattus norvegicus [2] was 100 throughout.
Regarding `CC(C)C[C@H](NC(=O)CNC(=O)[C@H](Cc1ccc(O)cc1)NC(=O)[C@H](CO)NC(=O)[C@H](Cc1c[nH]c2ccccc12)NC(=O)[C@H](Cc1c[nH]cn1)NC(=O)[C@@H]1CCC(=O)N1)C(=O)N[C@@H](CCCN=C(N)N)C(=O)N1CCC[C@H]1C(=O)N/N=C(\N)S` ([pGlu]HWSYGLRP-X5), the Potency in the experiment filed under Rattus norvegicus [1] came out at 6.5; in the experiment listed under Rattus norvegicus [2] it was 4.6.
